Source: PubChem BioAssay
PfG6PD inh: PfG6PD (Plasmodium falciparum) enzyme inhibition; PfGluPho enzyme, NADPH resazurin-diaphorase fluorescence; inhibition, % at 20 µM; actives 0.78% (n = 350,000); AID 504690;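 active = inhibition reaching at least a set limit at 20 µM in the primary screen, cut at about 59% in these data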;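 also: 0% = DMSO wells with substrate and 100% = DMSO wells lacking glucose-6-phosphate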
SUMO HTRF inh: blocks human SUMOylation mediated by UBC9 | actives 0.36% (n = 290,000) | AID 2006 | inhibition, % at 35 µM | HTRF SUMOylation assay, SAE1/SAE2 + UBC9, in vitro; in the data active = inhibition above about 50%, passing the limit was not always enough
APOBEC3A inh: blocks human APOBEC3A ssDNA deamination; P31941; recombinant A3A, FAM/TAMRA ssDNA deamination fluorescence; inhibition, % at 20 µM; actives 0.41% (n = 330,000); AID 493011;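 active = at least 40% inhibition at 20 µM here, with at most 30% in a related deaminase screen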;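 also: plate controls were A3A with DMSO for no effect and wells lacking A3A enzyme for full effect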
PfM18AAP inh-1: PfM18AAP enzyme inhibition; inhibition, % at 7.35 µM; recombinant PfM18AAP, H-Glu-NHMec fluorogenic cleavage; actives 1.2% (n = 290,000);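 active = inhibition above the campaign mean inhibition over all tested compounds plus 3 SD, cut at about 28% in these data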;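 also: 0% = plate median of test compound wells and 100% = 2 mM ZnCl2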
APOBEC3G inh: inhibitors of human APOBEC3G DNA deaminase | Q9HC16 | recombinant A3G, ssDNA deamination FAM/TAMRA fluorescence | inhibition, % at 20 µM | actives 0.28% (n = 330,000) | AID 493012;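 active = inhibition of at least 40% at 20 µM, with no more than 30% in the related APOBEC3A deaminase screen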;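 also: plate controls were DMSO wells with A3G for no effect and wells lacking A3G enzyme for full effect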
Target sequence (Q9HC16 whole entry, looked up): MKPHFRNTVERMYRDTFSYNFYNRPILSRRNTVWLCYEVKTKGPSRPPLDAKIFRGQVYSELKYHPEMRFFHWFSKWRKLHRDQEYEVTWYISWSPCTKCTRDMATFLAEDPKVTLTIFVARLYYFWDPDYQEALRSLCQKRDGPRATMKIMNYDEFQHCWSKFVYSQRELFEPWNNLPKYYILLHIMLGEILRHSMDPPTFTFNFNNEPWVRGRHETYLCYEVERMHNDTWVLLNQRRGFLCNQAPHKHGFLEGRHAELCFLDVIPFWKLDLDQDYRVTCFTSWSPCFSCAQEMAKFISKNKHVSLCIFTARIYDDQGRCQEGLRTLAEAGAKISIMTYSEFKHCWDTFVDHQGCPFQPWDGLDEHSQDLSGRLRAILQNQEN
HKDC1 inh: inhibitors of human hexokinase HKDC1; Q2TB90; recombinant HKDC1, G6PDH/diaphorase resazurin coupled fluorescence; inhibition, % at 20 µM; actives 0.16% (n = 340,000);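 active = inhibition above about 35% when tested at 20 µM, limit read from the data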;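 also: plate controls were DMSO wells with enzyme for no effect and DMSO wells lacking enzyme for full effect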
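Material: recombinant HKDC1 hexokinase; Amount: HKDC1 at 5 µg/mL; Medium: Tris pH 8.0 buffer with MgCl2, Tween-20, BSA, BME; Schedule: 90 min reaction incubation at room temperature, dark; Technique: coupled resazurin fluorescence, excitation 525 nm, emission 613 nm.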
PfM18AAP inh-2: PfM18AAP inhibition, confirmation. actives 28% (n = 2,400). AID 2170. inhibition, % at 7.35 µM. recombinant PfM18AAP, H-Glu-NHMec fluorogenic cleavage. shares compounds with PfM18AAP inh-1;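 active = mean inhibition over replicate wells above the hit cutoff set for the earlier primary screen, cut at about 29% in these data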;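 also: 0% = median of test compound wells and 100% = 2 mM ZnCl2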
CTSL1 counter: counter-screen for PFM18AAP inhibitors: confirmation of human cathepsin L inhibitors; purified cathepsin L1, Z-Leu-Arg-MCA fluorescence; inhibition, % at 5.96 µM; 2,400 tested, under 10 active; shares compounds with PfM18AAP inh-1; AID 2178;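 active = average inhibition across replicates above the hit cutoff set in the earlier primary screen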;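 also: 0% = median of test compound wells and 100% = Z-Phe-Ala-diazomethylketone 1 µM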
Target sequence (P07711 whole entry, looked up): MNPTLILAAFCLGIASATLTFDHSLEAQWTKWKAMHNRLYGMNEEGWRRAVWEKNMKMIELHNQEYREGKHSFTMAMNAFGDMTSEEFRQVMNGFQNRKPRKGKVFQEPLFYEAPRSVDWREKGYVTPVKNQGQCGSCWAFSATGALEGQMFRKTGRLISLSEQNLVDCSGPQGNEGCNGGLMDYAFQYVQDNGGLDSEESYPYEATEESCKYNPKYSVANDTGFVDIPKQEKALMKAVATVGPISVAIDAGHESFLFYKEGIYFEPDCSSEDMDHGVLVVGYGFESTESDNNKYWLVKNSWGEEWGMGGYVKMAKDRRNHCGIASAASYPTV
The depositor's hits bear a star; ? = inconclusive; / = no result given. Shown are actives, neighbours in structure and some others; about 2.4% of the full set was active somewhere.

SMILES | PfG6PD inh | SUMO HTRF inh | APOBEC3A inh | PfM18AAP inh-1 | APOBEC3G inh | HKDC1 inh | PfM18AAP inh-2 | CTSL1 counter
Cc1ccccc1C(=O)NNC(=S)NC(=O)c1cccnc1 | -1 | -6 | -1 | 28 | 11 | -5 | / | /
O=C(N/N=C/c1ccc(O)c(O)c1)c1ccc(-n2cnnn2)cc1 | 15 | / | 2 | / | 8 | 7 | / | /
Cc1cc(NC(=O)C2C3C(=O)N(Cc4ccc(Cl)cc4)C(C(=O)NCc4ccccc4)C34C=CC2(C)O4)no1 (stereo not given) | -2 | -3 | -15 | 1 | 1 | -6 | / | /
Cc1ccc(Cc2c(-c3ccccc3)nc3cc(C)ccn23)cc1 | 23 | / | / | / | / | / | / | /
O=C(Nc1nnc(CSCc2ccc(Cl)cc2)s1)c1cccc([N+](=O)[O-])c1 | 52 | 0 | 0 | -3 | -5 | -1 | / | /
O=C(Nc1ccc(F)cc1F)Nc1ccc(F)cc1F | 10 | -4 | 2 | -1 | -5 | -8 | / | /
CCC(c1nnc(SCC(=O)Nc2nnc(-c3ccccc3)o2)o1)N(C)C (stereo not given) | -9 | 8 | -4 | 69* | -9 | 0 | 35* | 2
CC1(C)OC2C(CO)OC(n3cnc4c(=S)nc[nH]c43)C2O1 (stereo not given) | 50 | -2 | 1 | 32* | -2 | -5 | -30 | -5
O=C(CNC(=O)c1cccs1)OCC(=O)c1ccccc1 | -7 | -13 | -4 | 0 | -8 | 4 | / | /
c1ccc2c(c1)NCC1CCCN21 (stereo not given) | 54 | 5 | -1 | 37* | 0 | 7 | -70 | -4
COc1ccc(/C=N/Nc2nn3cnnc3c3ccccc23)cc1 | 20 | -2 | 0 | 38* | -9 | -4 | -48 | 3
COc1cc(/C=N/Nc2cc(C)nc(NS(=O)(=O)c3ccccc3)n2)ccc1O | -7 | 4 | 0 | 32* | -1 | -4 | -23 | -6
CCOC(=O)c1c(C)n(C)c2ccc(OC(=O)c3ccc(N4C(=O)CCC4=O)cc3)cc12 | -19 | -4 | 2 | 57* | 2 | 16 | -58 | 2
Cc1ccc(-c2nc3ccccc3nc2Cl)cc1 | 8 | 5 | -5 | -11 | -5 | 3 | / | /
CC(C)(C)Cc1nnc(NC(=O)CSc2ccccc2)s1 | 51 | 22 | 5 | 40* | 36 | -10 | 20 | 2
Cc1ccc2nsnc2c1NS(=O)(=O)c1c(C)ccc2nsnc12 | -8 | -17 | 3 | 6 | 1 | -2 | / | /
CCCNC(=O)NC(=O)COc1ccc2oc3ccccc3c2c1 | -4 | -9 | 5 | 7 | 1 | 2 | / | /
Cc1ccc(NNC(=O)c2ccc(Cl)cc2)nn1 | 6 | 22 | -3 | 33* | -5 | -3 | 1 | 1
C/C(=N\Nc1nc(N)cc(Cl)n1)c1cccc([N+](=O)[O-])c1 | 19 | 2 | 4 | 34* | -3 | -8 | -45 | 3
CC(C)C(=O)Nc1ccc(C(=O)CN2C(=O)NC3(CCOc4ccccc43)C2=O)cc1 (stereo not given) | -3 | / | 3 | / | -3 | 1 | / | /
Cc1[nH]c(=O)c(C#N)c2c1CCCC2 | -7 | 9 | 4 | 5 | 5 | -8 | / | /
O=C(CCCN1C(=O)/C(=C\c2cccs2)SC1=S)Nc1cccc(C(=O)O)c1 | -28 | 16 | -2 | -11 | -1 | 23 | / | /
O=c1c(CO)cc(CO)cc(CO)c1O | -8 | -13 | 0 | 12 | -2 | -5 | / | /
CC(C)(C)c1cc[n+](C2=C([O-])c3ccccc3C(=O)/C2=N\S(=O)(=O)c2cccs2)cc1 | 44 | 58 | -3 | 6 | -9 | 17 | / | /
O=C(CC1Sc2ccccc2NC1=O)Nc1cccc(C(=O)O)c1 (stereo not given) | 10 | 11 | 34 | 41* | 11 | -1 | 25 | -4
SMILES | PfG6PD inh | SUMO HTRF inh | APOBEC3A inh | PfM18AAP inh-1 | APOBEC3G inh | HKDC1 inh | PfM18AAP inh-2 | CTSL1 counter
Cc1ccsc1/C=N/N=C/c1sccc1C | 13 | 4 | -2 | 0 | 2 | -3 | / | /
Nn1c(Cc2ccccc2F)n[nH]c1=S | 32 | -11 | -4 | 17 | 12 | -6 | / | /
O=c1c(OC2OC(CO)C(O)C(O)C2O)c(-c2ccc(O)c(O)c2)oc2cc(O)cc(O)c12 (stereo not given) | -22 | 22 | -2 | 62* | -9 | 0 | 46* | 1
Oc1cc2ccccc2cc1-c1n[nH]c(=S)n1Cc1ccco1 | 48 | 29 | -2 | 19 | -1 | 1 | / | /
CCCn1c(-c2cccs2)nc2nc3ccccc3nc21 | 18 | 39 | -4 | -3 | -11 | -5 | / | /
CCOC(=O)c1cc2c(C(F)(F)F)cc(-c3ccccc3)nc2o1 | 0 | 9 | -1 | 0 | -3 | 0 | / | /
NC(N)=N/N=C/c1cccc([N+](=O)[O-])c1O | -13 | -13 | 3 | 43* | 0 | 6 | -6 | -1
CC(=O)Nc1ccc(NC(=O)Nc2ccccc2C)cc1 | -3 | 16 | 0 | 5 | 21 | 0 | / | /
COc1cccc(/C=C(/C#N)c2ccc(F)cc2)c1OCc1cccc(C(=O)O)c1 | -18 | 18 | 10 | -10 | -3 | 11 | / | /
COc1ccc(Sc2ccccc2CN(C)C)cc1OC | 8 | 30 | -2 | -12 | -5 | 0 | / | /
Cc1cc(N/N=C/c2ccc(O)cc2O)nc(-n2nc(C)cc2C)n1 | 26 | 4 | / | 51* | / | -15 | 33* | 1
Cc1ccc(S(=O)(=O)c2nc(S(C)(=O)=O)sc2N2CCC(O)CC2)cc1 | 4 | 9 | -2 | -2 | -4 | -4 | / | /
O=C(O)c1ccc([N+](=O)[O-])nc1 | -9 | / | / | / | / | / | / | /
O=C(NNc1nc2ccccc2nc1C(F)(F)F)c1ccccc1 | 3 | -10 | -5 | 34* | -8 | -8 | -3 | 1
O=C(CSc1n[nH]c(=O)n1C1CC1)N1N=C(c2ccc(Cl)cc2)CC1c1ccco1 (stereo not given) | 10 | -3 | 3 | 5 | -3 | -1 | / | /
Cc1ccc(CNC(=O)CCCC(=O)Nc2cc(C)on2)cc1 | -13 | 8 | -1 | 2 | -4 | -5 | / | /
CCOC(=O)c1ccc(CC(=O)c2oc3cc(O)ccc3c2C)o1 | 1 | 27 | -5 | 16 | -6 | 20 | / | /
CCn1cc(CN2CCc3c([nH]c4ccccc34)C2c2ccc(F)c(OC)c2)c(C)n1 (stereo not given) | 13 | 4 | 3 | -2 | 1 | 5 | / | /
CCC(CC)c1nnc(NC(=O)C2CC(=O)N(CCc3ccc(F)cc3)C2)s1 (stereo not given) | 36 | -13 | 3 | 35* | -2 | -3 | -41 | -3
O=C(O)c1ccc2nc(-c3ccco3)c(-c3ccco3)nc2c1 | 51 | ? | 97 | 35* | 85 | 12 | -1 | 4
CCN(CC)c1ccc(NS(=O)(=O)c2ccc(-c3ccc(=O)[nH]n3)o2)c(C)c1 | 37 | -2 | -3 | 45* | -3 | 2 | 12 | -1
Cc1ccc(S(=O)(=O)N2C(=O)CCC2C(=O)Nn2cnnc2)cc1 (stereo not given) | -9 | 4 | 2 | 66* | 0 | -5 | 32* | -3
